This is an account of results in ChEMBL document CHEMBL1124185, “Studies on some derivatives of oxamniquine” (1988).

What all share (format): functional
The subject of test [1] is Schistosoma mansoni. The test can be described thus: Percent [3H]uridine incorporation relative to controls for a dose of 75 ug/mL against hycanthone-resistant schistosomes.
Test [2] has as its system Schistosoma mansoni. The experiment in a line: Percent [3H]uridine incorporation relative to control at 50 ug/mL against hycanthone-sensitive schistosomes (% worms surviving in culture). In outline: (§1)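 Hycanthone-sensitive Schistosoma mansoni worms exposed to compound in vitro. [3H]uridine incorporation into the worms was measured and expressed relative to untreated controls. Worm survival in culture was scored in parallel.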

The subject of test [3] is Schistosoma mansoni. The experiment in a line: Percent [3H]uridine incorporation relative to controls for a dose of 100 ug/mL against hycanthone-sensitive schistosomes.(% warms surviving in culture). In outline:
as §1

Test [4] has as its system Schistosoma mansoni. The experiment in a line: Percent [3H]uridine incorporation relative to controls for a dose of 100 ug/mL against hycanthone-resistant schistosomes.
In test [5] the test system is Schistosoma mansoni. The test can be described thus: Percent [3H]uridine incorporation relative to controls for a dose of 50 ug/mL against hycanthone-resistant schistosomes.
The test system of test [6] is Schistosoma mansoni. The experiment in a line: Percent [3H]-uridine incorporation relative to controls for a dose of 100 ug/mL against hycanthone-sensitive schistosomes (% warms surviving in culture). In outline:
as §1

The mark [7] stands for this setting: in the assay text read “at 75 ug/mL” for “at 50 ug/mL”.

With `COc1ccc(S(=O)(=O)N/N=C/c2cc3c(cc2[N+](=O)[O-])NC(CNC(C)C)CC3)cc1` (stereo not drawn), the Incorporation was 106% in test [1] and 53% in test [2] (setting [7]).
On to `Cc1cc(C)c(S(=O)(=O)N/N=C/c2cc3c(cc2[N+](=O)[O-])NC(CNC(C)C)CC3)c(C)c1` (stereo not drawn), for which the Incorporation in test [3] amounted to 20%; in test [4], 100%; in test [5] it was 100%; in test [2], 24%.
As for `CC(C)NCC1CCc2cc(/C=N/NS(=O)(=O)c3ccc([N+](=O)[O-])cc3)c([N+](=O)[O-])cc2N1` (stereo not drawn), the Incorporation turned out to be 96% in test [1] and 49% in test [2] (setting [7]).
Consider `Cc1ccc(S(=O)(=O)N/N=C/c2cc3c(cc2[N+](=O)[O-])NC(CNC(C)C)CC3)cc1` (stereo not drawn), for which the Incorporation in test [3] came to 32%; in test [4], 100%; in test [5] it was 102%; in test [2], 60%.
Take `CC(C)NCC1CCc2cc(CO)c([N+](=O)[O-])cc2N1` (stereo not drawn) [OXAMNIQUINE]: the Incorporation was 97% in test [5] and 14% in test [2].
Regarding `CNC(=O)OCc1cc2c(cc1[N+](=O)[O-])NC(CNC(C)C)CC2` (stereo not drawn), the Incorporation was determined as 21% in test [6], 100% in test [4], 100% in test [5] and 22% in test [2].
